In experiment [1] the test system is Rattus norvegicus. Nature of the experiment: The mean increase in paw volume was compared between drug treated groups and placebo to calculate the percent inhibition in rats at 0.02 mmol/kg by carrageenan Edema Assay; 20-29. In kind it is functional.
In experiment [2] the test system is Rattus norvegicus. Nature of the experiment: The mean increase in paw volume was compared between drug treated groups and placebo to calculate the percent inhibition in rats at 0.02 mmol/kg by carrageenan Edema Assay; 0-19. Format: functional.
Experiment [3] concerns Rattus norvegicus. Briefly: The mean increase in paw volume was compared between drug treated groups and placebo to calculate the percent inhibition in rats at 0.02 mmol/kg by carrageenan Edema Assay; 30-39. Format: functional. The note with it: Rattus norvegicus.
Experiment [4] has as its system Rattus norvegicus. Briefly: The percent inhibition was calculated from the average differences in hind paw volume between the adjuvant injected controls and the adjuvant-injected medicated rats at 0.08 mmol/kg; 90-99. Format: functional.
In experiment [5] the test system is Rattus norvegicus. Briefly: The mean increase in paw volume was compared between drug treated groups and placebo to calculate the percent inhibition in rats at 0.08 mmol/kg by carrageenan Edema Assay; 40-49. Format: functional.
Experiment [6] deals with Rattus norvegicus. Briefly: The percent inhibition was calculated from the average differences in hind paw volume between the adjuvant injected controls and the adjuvant-injected medicated rats at 0.08 mmol/kg; 70-79. Format: functional.
Experiment [7] relates to Rattus norvegicus. Nature of the experiment: The mean increase in paw volume was compared between drug treated groups and placebo to calculate the percent inhibition in rats at 0.08 mmol/kg by carrageenan Edema Assay; 30-39. Format: functional.
Experiment [8] relates to Rattus norvegicus. Briefly: The percent inhibition was calculated from the average differences in hind paw volume between the adjuvant injected controls and the adjuvant-injected medicated rats at 0.08 mmol/kg; 40-49. Format: functional.
Experiment [9] relates to Rattus norvegicus. Briefly: The mean increase in paw volume was compared between drug treated groups and placebo to calculate the percent inhibition in rats at 0.02 mmol/kg by carrageenan Edema Assay; 40-49. In kind it is functional.
Experiment [10] has as its system Rattus norvegicus. Briefly: Antiinflammatory efficacy is measured by the percent inhibition of paw volume during the 3 week adjuvant arthritis test at 0.005 mM/kg (2.11 mg). In kind it is functional. In outline:
(§1)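 Male Sprague-Dawley rats (200–230 g) were used in groups of eight. Each received 0.1 mL of 0.6% M. butyricum in heavy mineral oil into the plantar tissue of one hind paw. Daily oral gavage in 1% gum tragacanth or corn oil-water emulsion began on the injection day and ran 21 days. Total hind paw volume was measured by mercury displacement, and inhibition was taken versus vehicle-treated adjuvant controls.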

The species entered for experiment [11] is Rattus norvegicus. Nature of the experiment: Compound was evaluated for highest non-ulcerogenic dose (less than 50% ulcer incidence). In kind it is functional. The note with it: read-out: ED50. Put shortly: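 Taken from the 21-day adjuvant arthritis test in male Sprague-Dawley rats dosed orally each day from the day of adjuvant injection. Small intestines and stomachs were examined for ulceration at the end. The value is the highest dose giving less than 50% ulcer incidence.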

The subject of experiment [12] is Rattus norvegicus. Briefly: Ulcerogenicity was measured in stomach during the 3 week adjuvant arthritis test, no of animals with ulcers out of 4 animals tested at 0.02 mM/kg (8.43 mg) was reported. Format: functional. In outline:
(§2)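 Male Sprague-Dawley rats (200–230 g) were injected in the plantar tissue of one hind paw with 0.1 mL of 0.6% M. butyricum suspension in heavy mineral oil. Daily oral gavage began on the day of adjuvant injection and ran for the 21 days, with drug suspended in 1% gum tragacanth or a corn oil-water emulsion. At the end the rats were sacrificed and the small intestine and stomach were examined for ulcers. Results are given as animals with ulcers/animals tested.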

For experiment [13], the system named is Rattus norvegicus. Briefly: Antiinflammatory efficacy is measured by the weight gain in rats during the 3 week adjuvant arthritis test at 0.02 mM/kg (8.43 mg). Format: functional. Put shortly:
(§3)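 Rats were adjuvant-injected (M. butyricum in mineral oil, one hind paw) or given a mineral-oil placebo. They were dosed by gavage daily for 21 days from the injection day, with vehicle only for both control groups, then weighed at the end. Weight gain % = (treated − adjuvant control)/(negative control − adjuvant control) × 100.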

Experiment [14] relates to Rattus norvegicus. Briefly: Antiinflammatory efficacy is measured by the percent inhibition of paw volume during the 3 week adjuvant arthritis test at 0.08 mM/kg (33.7 mg). In kind it is functional. In outline:
as §1

Experiment [15] relates to Rattus norvegicus. Nature of the experiment: Antiinflammatory efficacy is measured by the weight gain in rats during the 3 week adjuvant arthritis test at 0.005 mM/kg (2.11 mg). Format: functional. Put shortly:
as §3

The test system of experiment [16] is Rattus norvegicus. Nature of the experiment: The percent inhibition was calculated from the average differences in hind paw volume between the adjuvant injected controls and the adjuvant-injected medicated rats at 0.08 mmol/kg; 80-89. Format: functional.
Experiment [17] has as its system Rattus norvegicus. Briefly: Ulcerogenicity was measured in intestine during the 3 week adjuvant arthritis test, no of animals with ulcers out of animals tested at 0.16 mM/kg (67.4 mg) was reported; toxic. In kind it is functional, organism-based. In outline:
as §2

The subject of experiment [18] is Rattus norvegicus. Nature of the experiment: Ulcerogenicity was measured in intestine during the 3 week adjuvant arthritis test, no of animals with ulcers out of 4 animals tested at 0.02 mM/kg (8.43 mg) was reported. Format: functional. In outline:
(§4)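 In the 21-day adjuvant arthritis model, male Sprague-Dawley rats (200–230 g) received an M. butyricum mineral-oil suspension into one hind paw. They were dosed daily by gavage from the day of injection. At the end of the study the rats were killed, and the small intestines were examined for ulcers. Results are given as the number of ulcerated animals over the number tested.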

Experiment [19] concerns Rattus norvegicus. Briefly: Ulcerogenicity was measured in intestine during the 3 week adjuvant arthritis test, no of animals with ulcers out of 8 animals tested at 0.08 mM/kg (33.7 mg) was reported. In kind it is functional. Put shortly: as §4
For experiment [20], the system named is Rattus norvegicus. Briefly: Antiinflammatory efficacy is measured by the weight gain in rats during the 3 week adjuvant arthritis test at 0.08 mM/kg (33.7 mg). In kind it is functional. In outline: as §3
In experiment [21] the test system is Rattus norvegicus. Nature of the experiment: Ulcerogenicity was measured in stomach during the 3 week adjuvant arthritis test, no of animals with ulcers out of 8 animals tested at 0.08 mM/kg (33.7 mg) was reported. Format: functional. In outline: as §2
The subject of experiment [22] is Rattus norvegicus. Briefly: Antiinflammatory efficacy is measured by the percent inhibition of paw volume during the 3 week adjuvant arthritis test at 0.02 mM/kg (8.43 mg). In kind it is functional. In outline: as §1
The subject of experiment [23] is Rattus norvegicus. Nature of the experiment: The percent inhibition was calculated from the average differences in hind paw volume between the adjuvant injected controls and the adjuvant-injected medicated rats at 0.08 mmol/kg; 60-69. In kind it is functional. The settings on record: Rattus norvegicus.

On to `Cc1ccccc1C(=O)c1cccc(C(C)CN2CCCCC2CC2CCCCC2)c1` (centres undefined), for which the inhibition in vivo at 20 µmol/kg in the experiment with Rattus norvegicus [1] is 20%.

For the compound `O/N=C(/c1ccccc1)c1cccc(CCN2CCOCC2)c1`, the inhibition in vivo at 20 µmol/kg in the experiment with Rattus norvegicus [2] is 0%. `CC(CN1CCCCC1CC1CCCCC1)c1cccc(C(C)(O)c2ccccc2)c1` (centres undefined): the inhibition in vivo at 20 µmol/kg in the experiment with Rattus norvegicus [2] is 0%.

With `O=C(c1ccccc1)c1cccc(CCN2CCCCC2CC2CCCCC2)c1` (centres undefined), in the experiment on Rattus norvegicus [1], the inhibition in vivo at 20 µmol/kg is 20%. For the compound `CC(CN1CCCCC1CC1CCCCC1)c1cccc(C(N)c2ccccc2)c1` (centres undefined), the inhibition in vivo at 20 µmol/kg in the experiment on Rattus norvegicus [3] was 30%. Moreover, the inhibition in vivo at 80 µmol/kg with Rattus norvegicus [4] is 90%.

Consider `Cc1ccc(C(=O)c2cccc(C(C)CN3CCCCC3CC3CCCCC3)c2)cc1` (centres undefined), for which the inhibition in vivo at 20 µmol/kg in the experiment with Rattus norvegicus [2] was 0%. As to `CC(CN1CCOCC1)c1cccc(C(N)c2ccccc2)c1` (centres undefined), the inhibition in vivo at 80 µmol/kg was 40% in the experiment with Rattus norvegicus [5] and 70% in the experiment with Rattus norvegicus [6].

Take `CC(CN1CCCCC1CC1CCCCC1)c1cccc(C(O)c2c(Cl)cccc2Cl)c1` (centres undefined): the inhibition in vivo at 20 µmol/kg with Rattus norvegicus [2] is 0%.

In the case of `OC(c1ccccc1)c1cccc(CCN2CCCCC2CC2CCCCC2)c1` (centres undefined), in the experiment with Rattus norvegicus [2], the inhibition in vivo at 20 µmol/kg is 0%.

Turning to `CC(CN1CCCCC1CCCC1CCCCC1)c1cccc(C(=O)c2ccccc2)c1` (centres undefined), the inhibition in vivo at 80 µmol/kg in the experiment with Rattus norvegicus [7] was 30%. As for `CC(CN1CCCCC1CCC1CCCCC1)c1cccc(C(=O)c2ccccc2)c1` (centres undefined), the inhibition in vivo at 80 µmol/kg in the experiment with Rattus norvegicus [7] is 30%; with Rattus norvegicus [4] it was 90%. Regarding `CC(CN1CCCCC1CC1CCCCC1)c1cccc(Cc2ccccc2)c1` (centres undefined), the inhibition in vivo at 80 µmol/kg in the experiment with Rattus norvegicus [4] was 90%. Further, the inhibition in vivo at 20 µmol/kg in the experiment on Rattus norvegicus [1] was 20%. Consider `CC(CN1CCCCC1CCCC1CCCCC1)c1cccc(C(O)c2ccccc2)c1` (centres undefined), for which, in the experiment on Rattus norvegicus [3], the inhibition in vivo at 20 µmol/kg is 30%. Consider `CC(CN1CCCCC1C1CCCCC1)c1cccc(C(=O)c2ccccc2)c1` (centres undefined), for which the results for the inhibition in vivo at 80 µmol/kg in the experiment with Rattus norvegicus [7] and in the experiment with Rattus norvegicus [4] were 30% and 90%, respectively. As for `NC(c1ccccc1)c1cccc(CCN2CCOCC2)c1` (centres undefined), in the experiment with Rattus norvegicus [2], the inhibition in vivo at 20 µmol/kg is 0%.

Take `Cc1ccc(C(O)c2cccc(C(C)CN3CCCCC3CC3CCCCC3)c2)cc1` (centres undefined): the inhibition in vivo at 20 µmol/kg with Rattus norvegicus [2] was 0%. Regarding `CC(CN1CCCCC1CC1CCCCC1)c1cccc(C(C)c2ccccc2)c1` (centres undefined), the inhibition in vivo at 20 µmol/kg in the experiment with Rattus norvegicus [2] is 0%. As for `CC(CN1CCC(CN2CCCCC2)CC1)c1cccc(C(=O)c2ccccc2)c1` (centres undefined), the results for the inhibition in vivo at 80 µmol/kg in the experiment on Rattus norvegicus [5] and in the experiment with Rattus norvegicus [4] were 40% and 90%, respectively. `CN(C)CCCNCCc1cccc(C(=O)c2ccccc2)c1`: the results for the inhibition in vivo at 80 µmol/kg in the experiment with Rattus norvegicus [7] and with Rattus norvegicus [8] were 30% and 40%, respectively. With `COc1ccc(C(O)c2cccc(C(C)CN3CCCCC3CC3CCCCC3)c2)cc1` (centres undefined), the inhibition in vivo at 20 µmol/kg with Rattus norvegicus [2] is 0%. As for `Cc1cccc(C(=O)c2cccc(C(C)CN3CCCCC3CC3CCCCC3)c2)c1` (centres undefined), the inhibition in vivo at 20 µmol/kg in the experiment on Rattus norvegicus [2] was 0%. As for `CC(CN1CCCCC1CC1CCCCC1)c1cccc(/C(=N\O)c2ccccc2)c1` (centres undefined), in the experiment with Rattus norvegicus [9], the inhibition in vivo at 20 µmol/kg was 40%. For the same compound, the inhibition in vivo at 80 µmol/kg with Rattus norvegicus [4] was 90%. Regarding `CC(CN1CCCCC1CC1CCCCC1)c1cccc(C(O)c2cccc(Cl)c2)c1` (centres undefined), the inhibition in vivo at 20 µmol/kg in the experiment with Rattus norvegicus [2] is 0%. Take `CC(CN1CCCCC1)c1cccc(C(=O)c2ccccc2)c1` (centres undefined): the inhibition in vivo at 80 µmol/kg was 30% with Rattus norvegicus [7] and 40% in the experiment on Rattus norvegicus [8].

Regarding `CC(CN1CCCC1CC1CCCCC1)c1cccc(C(=O)c2ccccc2)c1` (centres undefined), the inhibition in vivo at 80 µmol/kg with Rattus norvegicus [5] is 40%; in the experiment with Rattus norvegicus [6], 70%. Turning to `CC(CN1CCCCC1CC1CCCCC1)c1cccc(C(=O)c2ccc(F)cc2)c1` (centres undefined), the Inhibition in the experiment with Rattus norvegicus [10] is given as 61%; in the experiment on Rattus norvegicus [14] it was 85%; with Rattus norvegicus [22] it was 55%. In addition, the highest non-ulcerogenic dose in the experiment listed under Rattus norvegicus [11] was found to be 3 µmol/kg. The Ulcerogenic index was 0 in the experiment on Rattus norvegicus [12]; “Toxic” with Rattus norvegicus [17]; 1 with Rattus norvegicus [18]; 3 in the experiment with Rattus norvegicus [19]; 1 in the experiment with Rattus norvegicus [21]. In addition, the Weight gain in the experiment with Rattus norvegicus [13] stood at 31%; with Rattus norvegicus [15], 50%; in the experiment on Rattus norvegicus [20], 81%. For the same compound, in the experiment on Rattus norvegicus [3], the inhibition in vivo at 20 µmol/kg is 30%. The inhibition in vivo at 80 µmol/kg with Rattus norvegicus [16] was 80%. Regarding `COc1ccc(C(=O)c2cccc(C(C)CN3CCCCC3CC3CCCCC3)c2)cc1` (centres undefined), in the experiment with Rattus norvegicus [23], the inhibition in vivo at 80 µmol/kg was 60%. Besides, the inhibition in vivo at 20 µmol/kg in the experiment with Rattus norvegicus [1] was 20%. On to `CC(CN1CCCCC1CC1CCCCC1)c1cccc(C(=O)c2ccc(Cl)c(Cl)c2)c1` (centres undefined), for which the inhibition in vivo at 20 µmol/kg in the experiment on Rattus norvegicus [2] was 0%.

Turning to `CC(CN1CCCCC1CC1CCCCC1)c1cccc(C(=O)c2ccccc2Cl)c1` (centres undefined), in the experiment on Rattus norvegicus [3], the inhibition in vivo at 20 µmol/kg is 30%. For the same compound, the inhibition in vivo at 80 µmol/kg in the experiment on Rattus norvegicus [6] is 70%.

For orientation: inhibition in vivo means the percentage by which the read-out fell short of the control. Usually Inhibition stands for the drop in the measured response relative to a control, in per cent.
